{
  "source": "PubChem BioAssay AID623976",
  "about": "(Vanderbilt High Throughput Screening Facility, 2012)",
  "target": "G protein-activated inward rectifier potassium channel 4 (Homo sapiens) + G protein-activated inward rectifier potassium channel 1 (Homo sapiens) (UniProt P48544+P48549)",
  "sequence (P48544 whole entry, looked up)": "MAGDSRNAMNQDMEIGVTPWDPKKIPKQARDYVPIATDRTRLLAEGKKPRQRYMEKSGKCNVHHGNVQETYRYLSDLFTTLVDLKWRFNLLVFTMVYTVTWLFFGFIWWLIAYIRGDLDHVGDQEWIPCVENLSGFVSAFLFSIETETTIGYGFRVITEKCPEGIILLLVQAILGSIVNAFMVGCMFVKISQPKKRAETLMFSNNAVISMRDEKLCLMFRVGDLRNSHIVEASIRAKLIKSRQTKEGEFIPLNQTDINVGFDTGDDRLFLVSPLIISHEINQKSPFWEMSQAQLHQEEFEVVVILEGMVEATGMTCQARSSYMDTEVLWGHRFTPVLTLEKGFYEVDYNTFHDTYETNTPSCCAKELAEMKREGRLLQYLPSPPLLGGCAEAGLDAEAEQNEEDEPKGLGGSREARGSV",
  "sequence (P48549 whole entry, looked up)": "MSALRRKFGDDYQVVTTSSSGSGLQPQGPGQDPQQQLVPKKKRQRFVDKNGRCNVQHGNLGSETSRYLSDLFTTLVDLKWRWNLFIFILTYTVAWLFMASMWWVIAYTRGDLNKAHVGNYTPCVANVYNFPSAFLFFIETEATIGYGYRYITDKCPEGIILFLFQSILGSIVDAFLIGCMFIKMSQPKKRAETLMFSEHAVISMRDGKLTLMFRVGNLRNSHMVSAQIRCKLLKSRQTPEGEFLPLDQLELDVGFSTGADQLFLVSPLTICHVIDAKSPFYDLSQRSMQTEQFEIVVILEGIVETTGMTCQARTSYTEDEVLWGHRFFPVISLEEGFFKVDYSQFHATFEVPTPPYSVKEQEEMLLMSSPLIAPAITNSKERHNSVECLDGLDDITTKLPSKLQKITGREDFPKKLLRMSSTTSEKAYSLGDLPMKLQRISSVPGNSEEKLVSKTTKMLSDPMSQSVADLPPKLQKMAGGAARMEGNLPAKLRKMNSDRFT",
  "experiment": "activation of Ba2+-sensitive GIRK1/4 currents – HEK-293 hGIRK1/4, whole-cell patch clamp, confirmation (AID 623976)",
  "conditions": "HEK-293 hGIRK1/4, whole-cell patch clamp Ba2+-sensitive current",
  "in_short": "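Compound – concentration series of compound · Test system – HEK-293 cells stably expressing human GIRK1/4 channels · Times – recording 24-72 h post-plating · Evaluation – capacitance-normalized Ba2+-sensitive steady-state current density, four-parameter logistic EC50 · Medium – 20K external solution, KCl pipette solution · Measured by – whole-cell voltage clamp at -70 mV, 2 mM BaCl2-sensitive current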",
  "data": [
    {"compound": "Cc1cc(NC(=O)Nc2ccc(F)c(F)c2)n(-c2ccccc2)n1", "values": [
      {"measurement": "EC50", "result": 1.59, "unit": "µM"}
    ]}
  ]
}
